Measurements: ChEMBL document CHEMBL2321771, “Inhibition of Ebola Virus Infection: Identification of Niemann-Pick C1 as the Target by Optimization of a Chemical Probe” (ACS Med Chem Lett, 2013)
pIC50: −log10 of the molar value. Calls of active or inactive are those of the source. No cut-off for these calls is given here.

How the values were obtained:
[1] = target: T1, NPC intracellular cholesterol transporter 1 (Mus musculus) (UniProt O35604); test: Inhibition of mouse NPC1 interaction to Ebola virus GP expressed in LE/LY membrane of CHO cells by immunoblotting; assay type: cell-based
T1 sequence (whole entry): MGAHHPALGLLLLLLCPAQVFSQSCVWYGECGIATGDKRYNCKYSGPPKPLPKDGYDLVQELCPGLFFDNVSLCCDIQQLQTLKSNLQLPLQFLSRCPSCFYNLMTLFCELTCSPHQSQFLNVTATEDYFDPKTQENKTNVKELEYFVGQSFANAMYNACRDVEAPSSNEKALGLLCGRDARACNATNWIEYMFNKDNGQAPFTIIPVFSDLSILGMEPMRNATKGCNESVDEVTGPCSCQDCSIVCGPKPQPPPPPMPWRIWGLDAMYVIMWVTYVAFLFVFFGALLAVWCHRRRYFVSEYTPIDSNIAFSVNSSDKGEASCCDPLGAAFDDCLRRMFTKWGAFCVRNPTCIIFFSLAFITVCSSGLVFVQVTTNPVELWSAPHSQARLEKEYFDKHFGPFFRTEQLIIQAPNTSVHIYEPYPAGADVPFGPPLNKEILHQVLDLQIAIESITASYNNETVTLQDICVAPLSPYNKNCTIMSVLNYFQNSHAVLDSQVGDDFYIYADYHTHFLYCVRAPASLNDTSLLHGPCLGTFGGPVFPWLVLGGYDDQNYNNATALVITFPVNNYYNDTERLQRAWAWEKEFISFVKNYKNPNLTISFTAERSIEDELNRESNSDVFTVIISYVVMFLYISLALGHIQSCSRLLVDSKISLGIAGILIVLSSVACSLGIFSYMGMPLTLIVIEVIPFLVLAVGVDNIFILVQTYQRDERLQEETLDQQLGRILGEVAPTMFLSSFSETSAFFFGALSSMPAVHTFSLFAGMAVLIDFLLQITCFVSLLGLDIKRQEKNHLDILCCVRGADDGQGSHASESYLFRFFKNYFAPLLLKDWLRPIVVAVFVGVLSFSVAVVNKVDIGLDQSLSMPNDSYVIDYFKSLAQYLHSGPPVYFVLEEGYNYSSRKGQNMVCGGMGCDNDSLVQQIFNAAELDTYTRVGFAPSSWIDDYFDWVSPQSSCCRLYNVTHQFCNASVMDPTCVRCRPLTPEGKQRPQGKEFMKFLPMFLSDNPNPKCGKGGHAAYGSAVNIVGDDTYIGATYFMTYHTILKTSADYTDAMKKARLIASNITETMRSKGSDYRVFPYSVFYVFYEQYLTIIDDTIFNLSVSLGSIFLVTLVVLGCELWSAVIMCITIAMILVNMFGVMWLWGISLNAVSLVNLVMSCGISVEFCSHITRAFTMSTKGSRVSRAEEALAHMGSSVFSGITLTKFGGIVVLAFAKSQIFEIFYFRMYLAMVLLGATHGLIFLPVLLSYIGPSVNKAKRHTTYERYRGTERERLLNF
How it was run: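 Late endosome/lysosome membranes from NPC1-null CHO cells, or the same cells stably expressing mouse NPC1, were immobilized on ELISA plates. They were incubated with protease-cleaved Ebola GP in the presence of test compound at specified concentrations. After washing off unbound GP, membranes were solubilized in NP40 and bound GP was detected by GP1-antibody immunoblot. Results are representative of six experiments.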

[2] = target: T2, NPC intracellular cholesterol transporter 1 (Homo sapiens) (UniProt O15118); test: Binding affinity to human NPC1 expressed in LE/LY membrane of CHO cells at 25 uM by immunoblotting; assay type: cell membranes
T2 sequence (whole entry): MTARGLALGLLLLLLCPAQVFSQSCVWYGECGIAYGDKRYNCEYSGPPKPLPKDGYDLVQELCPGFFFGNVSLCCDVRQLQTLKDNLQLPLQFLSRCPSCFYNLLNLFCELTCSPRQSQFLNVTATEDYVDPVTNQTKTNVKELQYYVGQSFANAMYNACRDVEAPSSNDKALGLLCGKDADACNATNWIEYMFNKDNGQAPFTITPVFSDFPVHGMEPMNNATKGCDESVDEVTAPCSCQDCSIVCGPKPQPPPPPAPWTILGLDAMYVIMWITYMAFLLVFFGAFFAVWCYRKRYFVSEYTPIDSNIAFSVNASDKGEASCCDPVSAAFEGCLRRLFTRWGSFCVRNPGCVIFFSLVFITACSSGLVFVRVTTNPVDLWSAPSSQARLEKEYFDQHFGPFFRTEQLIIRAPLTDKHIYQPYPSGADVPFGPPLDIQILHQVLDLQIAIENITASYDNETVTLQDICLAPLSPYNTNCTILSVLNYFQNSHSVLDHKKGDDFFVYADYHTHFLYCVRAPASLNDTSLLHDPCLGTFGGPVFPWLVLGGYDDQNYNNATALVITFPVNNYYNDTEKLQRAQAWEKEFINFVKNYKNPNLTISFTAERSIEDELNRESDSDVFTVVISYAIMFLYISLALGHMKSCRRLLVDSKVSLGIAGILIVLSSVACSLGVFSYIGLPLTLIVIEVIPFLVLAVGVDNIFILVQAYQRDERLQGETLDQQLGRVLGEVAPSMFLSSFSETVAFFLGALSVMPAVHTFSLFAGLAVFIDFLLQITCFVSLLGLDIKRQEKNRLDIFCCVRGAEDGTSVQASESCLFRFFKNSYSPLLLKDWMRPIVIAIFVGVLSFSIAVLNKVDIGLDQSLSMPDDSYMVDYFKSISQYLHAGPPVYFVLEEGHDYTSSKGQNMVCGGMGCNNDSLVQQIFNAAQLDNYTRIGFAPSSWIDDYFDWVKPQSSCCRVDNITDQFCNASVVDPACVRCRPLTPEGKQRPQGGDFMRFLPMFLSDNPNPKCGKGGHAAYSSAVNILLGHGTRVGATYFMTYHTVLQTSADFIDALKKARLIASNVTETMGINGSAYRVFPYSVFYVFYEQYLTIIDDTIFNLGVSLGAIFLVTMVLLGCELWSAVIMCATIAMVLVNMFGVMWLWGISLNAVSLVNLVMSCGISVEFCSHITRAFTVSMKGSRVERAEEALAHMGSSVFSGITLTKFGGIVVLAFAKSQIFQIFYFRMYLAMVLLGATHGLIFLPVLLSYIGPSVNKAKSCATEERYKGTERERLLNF
How it was run: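 Purified late endosome/lysosome membranes came from NPC1-null CHO cells and CHO cells overexpressing human NPC1. […] Cross-linked proteins were click-labelled with Alexa Fluor 488 azide and detected by anti-Alexa 488 immunoblot. NPC1 was confirmed by anti-NPC1 immunoprecipitation and immunoblot.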

Ebolavirus = test: Antiviral activity against Ebola virus by cell based luciferase reporter gene assay; assay type: functional, Ebola virus sp.; conditions: Orthoebolavirus
Lassa virus = test: Antiviral activity against Lassa virus by cell based luciferase reporter gene assay; assay type: functional, organism-based; conditions: Mammarenavirus lassaense
[3] = system: Vesicular stomatitis virus; test: Antiviral activity against Vesicular stomatitis virus by cell based luciferase reporter gene assay; assay type: functional, organism-based

| Compound | inhibition [1] | Activity [2] | pIC50 (Ebolavirus) | inhibition (Lassa virus) | inhibition [3] |
| --- | --- | --- | --- | --- | --- |
| C#Cc1ccc(COc2ccc(N=[N+]=[N-])cc2CN2CCN(C(=O)CNC(=O)CC34CC5CC(CC(C5)C3)C4)CC2)cc1 | Active | Active |  |  |  |
| COC(=O)c1ccc(COc2ccccc2CN2CCN(C(=O)CNC(=O)CC34CC5CC(CC(C5)C3)C4)CC2)cc1 | Active |  | 7.70 | inactive | inactive |
